The values below come from ChEMBL document CHEMBL1140861, “Short antisense oligonucleotides with novel 2'-4' conformationaly restricted nucleoside analogues show improved potency without increased toxicity in animals” (J Med Chem, 2009).

For orientation: IC50 means the concentration that inhibits the measured activity by half. Low values mean higher potency, high ones lower potency. The ED50 is the dose that gives a 50% effect, or the effect in half of the subjects. Read a high ED50 as a need for a large dose.

The test system of series [1] is Mus musculus. Kind of series: Hepatotoxicity in BALB/c mouse assessed as increase in liver ALT level at 4.7 mg/kg, ip administered twice a week for 3 weeks measured after 72 hrs of last dose. The format is toxicity, organism-based. The following applies: in vivo. Set-up: dose 4.7 mg/kg, route intraperitoneal. The gist of the method:
(§1)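 Male Balb/c mice, 6 weeks old, dosed ip twice weekly for 3 weeks at 0.5, 1.5, 4.7 and 15 mg/kg (two ASOs) or 0.7, 2.3, 7.2 and 23 mg/kg (MOE control); sacrificed 72 h after last dose; ALT, liver PTEN mRNA, liver and spleen weights and body weight gain assessed; ED50 derived; errors as sd.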

Series [2] has as its system Mus musculus. Kind of series: Hepatotoxicity in BALB/c mouse assessed as increase in liver ALT level at 1.5 mg/kg, ip administered twice a week for 3 weeks measured after 72 hrs of last dose. The format is toxicity, organism-based. Set-up: dose 1.5 mg/kg, route intraperitoneal. The settings on record: in vivo. The procedure, abridged: as §1
In series [3] the test system is Mus musculus. Kind of series: Hepatotoxicity in BALB/c mouse assessed as increase in liver ALT level at 0.7 mg/kg, ip administered twice a week for 3 weeks measured after 72 hrs of last dose. The format is toxicity, organism-based. Details: dose 0.7 mg/kg, route intraperitoneal. The following applies: in vivo. The procedure, abridged:
as §1

Series [4] has as its system bEND. Kind of series: Reduction in mouse PTEN mRNA level expressed in mouse bEND cells. Type of series: functional, cell-based. The procedure, abridged: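 bEND mouse brain endothelial cells transfected with ASO using lipofectin; PTEN mRNA reduction measured over a dose range; IC50 taken from dose-response curves.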
For series [5], the system named is Mus musculus. Put plainly: Reduction of PTEN mRNA level in BALB/c mouse liver at 37 mg/kg, ip after 72 hrs. The format is functional, organism-based. Details: dose 37 mg/kg.
For series [6], the system named is Mus musculus. Put plainly: Hepatotoxicity in BALB/c mouse assessed as increase in liver ALT level at 7.2 mg/kg, ip administered twice a week for 3 weeks measured after 72 hrs of last dose. The settings on record: in vivo. Type of series: toxicity, organism-based. Set-up: dose 7.2 mg/kg, route intraperitoneal. The gist of the method:
as §1

Series [7] deals with Mus musculus. Kind of series: Hepatotoxicity in BALB/c mouse assessed as increase in liver ALT level at 0.5 mg/kg, ip administered twice a week for 3 weeks measured after 72 hrs of last dose. The following applies: in vivo. Set-up: dose 0.5 mg/kg, route intraperitoneal. Type of series: toxicity, organism-based. The procedure, abridged: as §1
In series [8] the test system is Mus musculus. Put plainly: Toxicity in BALB/c mouse assessed as reduction in body weight at 1.5 mg/kg, ip administered twice a week for 3 weeks measured after 72 hrs of last dose. The format is organism-based. The settings on record: in vivo. Details: dose 1.5 mg/kg, route intraperitoneal. The gist of the method:
as §1

For series [9], the system named is Mus musculus. Kind of series: Toxicity in BALB/c mouse assessed as reduction in body weight at 0.5 mg/kg, ip administered twice a week for 3 weeks measured after 72 hrs of last dose. The format is organism-based. Details: dose 0.5 mg/kg, route intraperitoneal. The following applies: in vivo. The procedure, abridged:
as §1

Series [10] has as its system Mus musculus. Put plainly: Hepatotoxicity in BALB/c mouse assessed as increase in liver ALT level at 23 mg/kg, ip administered twice a week for 3 weeks measured after 72 hrs of last dose. Type of series: toxicity, organism-based. Details: dose 23 mg/kg, route intraperitoneal. The settings on record: in vivo. The procedure, abridged:
as §1

Series [11] has as its system Mus musculus. Put plainly: Reduction of PTEN level in ip dosed BALB/c mouse liver at 37 mg/kg by Western blot analysis. The format is functional, organism-based. Details: dose 37 mg/kg. (In general: A western blot detects proteins with antibodies after separation by electrophoresis.)
Series [12] deals with Mus musculus. Kind of series: Hepatotoxicity in BALB/c mouse assessed as increase in liver ALT level at 60 mg/kg, ip after 72 hrs. Details: dose 60 mg/kg, route intraperitoneal. The settings on record: in vivo. Type of series: toxicity, organism-based.
For series [13], the species on record is Mus musculus. Kind of series: Binding affinity to mouse PTEN mRNA assessed as melting temperature. The gist of the method:
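Tm of ASO–RNA duplex, i.e. melting temperature of the ASO hybridised to its complementary RNA.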

Series [14] relates to Mus musculus. Put plainly: Reduction of PTEN mRNA level in ip dosed BALB/c mouse liver administered twice a week for 3 weeks measured after 72 hrs of last dose. The format is functional. The procedure, abridged:
as §1

Series [15] relates to Mus musculus. Put plainly: Reduction of PTEN mRNA level in BALB/c mouse liver at 60 mg/kg, ip after 72 hrs. The format is functional, organism-based. Details: dose 60 mg/kg.
In series [16] the test system is Mus musculus. Put plainly: Toxicity in BALB/c mouse assessed as reduction in body weight at 4.7 mg/kg, ip administered twice a week for 3 weeks measured after 72 hrs of last dose. The format is organism-based. Details: dose 4.7 mg/kg, route intraperitoneal. The settings on record: in vivo. The procedure, abridged:
as §1

For series [17], the system named is Mus musculus. Put plainly: Reduction of PTEN mRNA level in ip dosed BALB/c mouse liver after 72 hrs. Type of series: functional.
Series [18] concerns Mus musculus. Put plainly: Hepatotoxicity in BALB/c mouse assessed as increase in liver ALT level at 15 mg/kg, ip administered twice a week for 3 weeks measured after 72 hrs of last dose. Type of series: toxicity, organism-based. Set-up: dose 15 mg/kg, route intraperitoneal. The settings on record: in vivo. The procedure, abridged:
as §1

In series [19] the test system is Mus musculus. Put plainly: Hepatotoxicity in BALB/c mouse assessed as increase in liver ALT level at 2.3 mg/kg, ip administered twice a week for 3 weeks measured after 72 hrs of last dose. The format is toxicity, organism-based. Set-up: dose 2.3 mg/kg, route intraperitoneal. The settings on record: in vivo. The procedure, abridged:
as §1

The test system of series [20] is Mus musculus. Put plainly: Toxicity in BALB/c mouse assessed as reduction in body weight at 15 mg/kg, ip administered twice a week for 3 weeks measured after 72 hrs of last dose. Type of series: organism-based. Set-up: dose 15 mg/kg, route intraperitoneal. The settings on record: in vivo. The procedure, abridged:
as §1

Activity calls are given as the source filed them. The rule behind the calls is not given here.

Take `COCCO[C@@H]1[C@H](O)[C@@H](COP(O)(=S)O[C@H]2[C@@H](OCCOC)[C@H](n3cc(C)c(=O)[nH]c3=O)O[C@@H]2COP(O)(=S)O[C@H]2[C@@H](OCCOC)[C@H](n3cnc4c(=O)[nH]c(N)nc43)O[C@@H]2COP(O)(=S)O[C@H]2[C@@H](OCCOC)[C@H](n3cc(C)c(N)nc3=O)O[C@@H]2COP(O)(=S)O[C@H]2[C@@H](OCCOC)[C@H](n3cc(C)c(=O)[nH]c3=O)O[C@@H]2COP(O)(=S)O[C@H]2[C@@H](O)[C@H](n3cnc4c(N)ncnc43)O[C@@H]2COP(O)(=S)O[C@H]2[C@@H](O)[C@H](n3cnc4c(=O)[nH]c(N)nc43)O[C@@H]2COP(O)(=S)O[C@H]2[C@@H](O)[C@H](n3cc(C)c(N)nc3=O)O[C@@H]2COP(O)(=S)O[C@H]2[C@@H](O)[C@H](n3cc(C)c(N)nc3=O)O[C@@H]2COP(O)(=S)O[C@H]2C[C@H](n3cc(C)c(=O)[nH]c3=O)O[C@@H]2COP(O)(=S)O[C@H]2[C@@H](O)[C@H](n3cc(C)c(N)nc3=O)O[C@@H]2COP(O)(=S)O[C@H]2C[C@H](n3cc(C)c(=O)[nH]c3=O)O[C@@H]2COP(O)(=S)O[C@H]2[C@@H](O)[C@H](n3cnc4c(=O)[nH]c(N)nc43)O[C@@H]2COP(O)(=S)O[C@H]2[C@@H](O)[C@H](n3cnc4c(=O)[nH]c(N)nc43)O[C@@H]2COP(O)(=S)O[C@H]2[C@@H](O)[C@H](n3cnc4c(N)ncnc43)O[C@@H]2COP(O)(=S)O[C@H]2[C@@H](OCCOC)[C@H](n3cc(C)c(=O)[nH]c3=O)O[C@@H]2COP(O)(=S)O[C@H]2[C@@H](OCCOC)[C@H](n3cc(C)c(=O)[nH]c3=O)O[C@@H]2COP(O)(=S)O[C@H]2[C@@H](OCCOC)[C@H](n3cc(C)c(=O)[nH]c3=O)O[C@@H]2COP(O)(=S)O[C@H]2[C@@H](OCCOC)[C@H](n3cnc4c(=O)[nH]c(N)nc43)O[C@@H]2COP(O)(=S)O[C@H]2[C@@H](OCCOC)[C@H](n3cnc4c(N)ncnc43)O[C@@H]2CO)O[C@H]1n1cc(C)c(N)nc1=O` (stereo not given in full): the Activity result in series [1], in series [2], in [3], in series [6], in series [7] and in series [8] was “Non-toxic” throughout. For the same molecule, the Activity result in series [9], in series [10], in [12], in series [16], in series [18] and in series [19] was “Non-toxic” throughout. Also, the Activity entry in series [20] is “Non-toxic”. The molecule further registered an IC50 in series [4] of 6.2 nM. Besides, the outcome in series [5], in series [11] and in series [15] was Active. The Tm in series [13] is 67.9 °C. Also, the results for the ED50 in [14] and in [17] were 9.5 mg/kg and 36 mg/kg, respectively.
